High-throughput results deposited in PubChem BioAssay by several laboratories.
ALR H2O2 inh: inhibitors of human sulfhydryl oxidase ALR; P55789; purified ALR, DTT oxidation, H2O2 HRP-luminol luminescence; inhibition, % (concentration not given with the values); actives 3.8% (n = 290,000);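 active = mean replicate inhibition above about 79%, with every replicate also reaching it, limit read from the data; inconclusive = only one of the two criteria met; inactive = mean below limit and not every replicate reaching it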
ATG4B inhibitor: inhibitors of human ATG4B cysteine protease; Q9Y4P1; ATG4B cleavage of LC3-PLA2, NBD-HPC fluorescence, 1 h; inhibition, % at 8.33 µM; actives 0.51% (n = 340,000); in the data active = inhibition above about 40%
Target sequence (Q9Y4P1 whole entry, looked up): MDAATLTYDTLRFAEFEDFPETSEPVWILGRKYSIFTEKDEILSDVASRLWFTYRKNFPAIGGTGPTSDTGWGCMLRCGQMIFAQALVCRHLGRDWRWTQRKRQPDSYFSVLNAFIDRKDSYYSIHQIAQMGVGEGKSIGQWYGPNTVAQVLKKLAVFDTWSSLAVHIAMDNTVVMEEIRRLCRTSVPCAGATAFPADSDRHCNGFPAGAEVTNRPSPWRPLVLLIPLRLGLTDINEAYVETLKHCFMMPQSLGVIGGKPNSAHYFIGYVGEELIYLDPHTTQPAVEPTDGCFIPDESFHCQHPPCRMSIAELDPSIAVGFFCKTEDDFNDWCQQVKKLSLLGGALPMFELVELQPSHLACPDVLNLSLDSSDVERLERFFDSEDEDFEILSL
NALP1 yeast inh: inhibitors of NALP1 inflammasome in yeast | S. cerevisiae NALP1/ASC/caspase-1 growth, X-gal OD620, 72 h | inhibition, % at 10 µM | actives 0.61% (n = 280,000); in the data active = inhibition mostly above about 24%, no sharp cut-off; inactive = mostly below about 32%
UCH37 inh: human UCH37 deubiquitinating enzyme inhibition. Q9Y5K5. purified proteasome/UCH37, Ub-AMC cleavage fluorescence. inhibition, % (no concentration beside the values). actives 0.33% (n = 330,000);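 active = mean inhibition over replicate wells above about 20%, limit read from the data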;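 note: 0% = compound-free wells with enzyme and 100% = wells lacking proteasome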
Target sequence (Q9Y5K5 whole entry, looked up): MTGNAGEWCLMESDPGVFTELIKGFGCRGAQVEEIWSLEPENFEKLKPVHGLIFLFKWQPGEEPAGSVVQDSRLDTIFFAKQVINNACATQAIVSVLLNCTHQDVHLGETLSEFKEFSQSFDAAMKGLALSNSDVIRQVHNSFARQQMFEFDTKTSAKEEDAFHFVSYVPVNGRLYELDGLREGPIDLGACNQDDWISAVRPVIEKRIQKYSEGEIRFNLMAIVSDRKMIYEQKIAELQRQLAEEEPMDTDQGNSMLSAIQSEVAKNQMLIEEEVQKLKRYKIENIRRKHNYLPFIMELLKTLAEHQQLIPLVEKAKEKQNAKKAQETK
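Signal – fluorescence, ex 355 nm, em 460 nm · System – Proteasome-bound UCH37 · Input – 0.15 nM proteasome as dispensed · Timing – 30 min preincubation with enzyme, 25 min cleavage at room temperature · Read-out basis – percent inhibition of cleavage signal versus uninhibited and no-proteasome wells · Medium – Tris-HCl pH 7.4 with ATP-MgCl2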
NLRP3 yeast inh: blocks the NALP3 inflammasome reconstituted in yeast | Yeast reconstituted NLRP3/ASC/caspase-1, beta-gal luminescence, 24 h | inhibition, % at 10 µM | actives 0.39% (n = 330,000) | AID 2825;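 active = inhibition of 50% or more; inactive = inhibition below 50%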;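 note: plate controls were induced DMSO wells for no effect and uninduced yeast grown without galactose for full effect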
Calb FLC: affects C. albicans growth with fluconazole | growth inhibition, % (no concentration beside the values) | C. albicans CaCi-2 (fluconazole-resistant clinical isolate) + fluconazole, Alamar Blue growth, 48 h | actives 0.57% (n = 300,000) | AID 1979;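 active = growth inhibition above about 58% in most replicates, limit read from the data, passing the limit was not always enough; inconclusive = exactly half the replicates above a set limit; inactive = most replicates below a set limit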;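 note: all wells also contain fluconazole at 8 µg/ml as a sub-toxic cotreatment; 0% = median of DMSO wells and 100% = median of geldanamycin control wells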
An asterisk follows results filed as active; i = inactive; ? = inconclusive; / = not tested or not shown. Hits are enriched below; roughly 4.8% of the tested compounds scored in any of these assays.

SMILES	ALR H2O2 inh	ATG4B inhibitor	NALP1 yeast inh	UCH37 inh	NLRP3 yeast inh	Calb FLC
CCNC(=O)c1sc(=S)n(-c2ccc(C)cc2)c1N	24.5	11.8	10.9	9.3	-6.7	-10.3
Cc1ccc(NCC(=O)N/N=C/c2ccc(OC(=O)c3ccco3)cc2)cc1	99.1*	-14.3	11.7	/	7.3	?
NC(=O)c1c(NC(=S)Nc2ccc(F)cc2)sc2c1CCCC2	89.9*	-4.7	1.2	-38.3	20.3	12.1
NS(=O)(=O)c1ccc(NC(=O)/C=C/c2ccco2)cc1	95.7*	1.6	-4.7	7.3	17.0	10.6
CCOc1ccc(-c2cc3nc(C4CCN(C(=O)OC(C)(C)C)CC4)c(C(=O)O)cn3n2)cc1	98.0*	-11.3	12.4	-74.5	10.1	4.2
O=S(=O)(Nc1ccc2c(c1)OCO2)c1ccc(F)c(F)c1	88.4*	-3.8	/	0.9	18.0	/
COc1cccc(N2CCN(c3ccc4nnc(CCC(=O)Nc5cc(C)ccn5)n4n3)CC2)c1	57.9	-10.6	25.3	2.6	10.3	6.2
O=C(NNc1nc2ccc(Cl)cc2s1)c1cc(-c2cccs2)nc2ccccc12	-1.3	-1.5	36.7	/	14.0	86.1*
CCc1cccc(NC(=O)CSc2nc3c(c(=O)[nH]2)CCCC3)c1	-5.7	/	32.3	2.5	7.0	-1.0
COc1ccc2[nH]c3c(Cl)ncnc3c2c1	46.5	3.7	26.9	-12.1	26.9	-4.8
S=C(c1ccc(-c2ccc(Cl)cc2Cl)o1)N1CCCC1	95.8*	10.7	1.4	5.3	-0.7	-4.0
CCS(=O)(=O)NC(C)C(c1cccs1)N1CCN(c2ccc(F)cc2)CC1 (stereo not given)	/	2.4	26.7	2.6	2.2	1.3
COc1ccccc1/C=C/C=NN1CCN(c2ccccn2)CC1	/	/	/	3.0	/	/
O=c1[nH]c(/C=C\c2ccc(O)c(O)c2)nc(O)c1[N+](=O)[O-]	98.9*	7.9	-0.9	/	14.9	4.2
COc1cccc(CN(C(=O)c2ccccc2Br)C2CCS(=O)(=O)C2)c1 (stereo not given)	-0.9	-0.6	-10.2	3.5	0.2	-11.6
Nc1ccc(C(=O)c2cccs2)cc1	/	-6.3	47.8*	/	29.1	-3.4
NC(N)=NN=Cc1ccc(OCc2ccc(Cl)cc2)cc1	/	/	/	6.1	/	/
COC(=O)c1ccc(C2C(C#N)=C(N)Oc3cc(N)ccc32)cc1 (stereo not given)	97.0*	-4.2	-9.4	-0.2	6.4	-10.8
CC(=O)ON=C1C(=O)N(Cc2ccc(C)cc2)c2ccccc21	/	/	/	4.1	/	/
O=[N+]([O-])c1ccc(N2CCCCC2)s1	-3.0	-5.2	10.6	20.2*	1.9	7.6
Nc1ccc(C(=O)OCc2csc(-c3ccccc3)n2)cc1[N+](=O)[O-]	98.5*	-7.6	42.0	/	14.5	3.0
O=C(NCCCN1CCN(c2cccc(Cl)c2)CC1)C1(S(=O)(=O)c2ccc(Cl)cc2)CC1	/	-12.8	0.1	3.4	15.1	13.4
O=C(NCCN1CCN(c2ccccc2)CC1)c1ccc(NC(=O)C2CCCO2)cc1 (stereo not given)	/	-11.7	42.1*	0.5	2.0	-30.1
CC(=NNC(=S)Nc1cccc(C)c1)c1cc2ccccc2o1	/	/	/	-0.8	/	/
O=C(O)COc1ccccc1C=NNC(=O)CSc1nnc(SCc2ccc(Cl)cc2)s1	/	/	/	3.8	/	/
SMILES	ALR H2O2 inh	ATG4B inhibitor	NALP1 yeast inh	UCH37 inh	NLRP3 yeast inh	Calb FLC
O=C(O)c1ccc(Nc2cnc3ccccc3n2)cc1	-10.2	-8.6	19.0	5.5	-4.5	94.6*
COc1cccc(C(C)=NNS(=O)(=O)c2ccc(Cl)cc2)c1	/	/	/	3.3	/	/
O=C(NCc1n[nH]c(=S)n1-c1ccc(Cl)c(Cl)c1)c1ccc(S(=O)(=O)N2CCCCC2)cc1	89.2*	-2.8	-14.2	3.4	25.0	-3.8
Cc1cccc(S(=O)(=O)c2c(N)n(N=Cc3ccco3)c3nc4ccccc4nc23)c1	/	/	/	-144.4	/	/
O=S(=O)(c1ccc(NC(=S)N2CCN(c3ccc(O)cc3)CC2)cc1)N1CCOCC1	99.3*	-1.0	-1.5	2.0	12.5	-5.7
Cc1cc(C(=O)Nc2ccc3c(c2)OCCO3)ccc1[N+](=O)[O-]	-3.5	2.7	41.3*	4.6	17.9	-4.3
CC(CN(C)Cc1ccccc1)OC(=O)C1COc2ccccc2O1 (stereo not given)	/	-7.0	0.5	2.6	9.5	-1.1
CCCCN(CCCNC(=O)CN1C(=O)COc2ccccc21)c1ccccc1	64.7	6.3	2.6	3.3	-6.2	14.5
COc1cc(/C=C2/C(=N)N3C(c4ccccc4)=CSC3=NC2=O)ccc1OCC(=O)O	99.1*	-1.5	/	13.7	3.8	-8.0
O=S(=O)(Cc1ccc(Cl)cc1)N1CCN(Cc2ccccc2)CC1	0.7	7.2	23.9	5.0	9.0	125.4*
CC(=NNC(=O)CSc1nc(C)cc(C)n1)c1ccc2c(c1)OCCO2	/	/	/	6.1	/	/
CCOC(=O)N1CCN(CC(O)c2ccc3cc[nH]c3c2)CC1 (stereo not given)	-4.3	-3.9	-12.8	-0.1	12.1	12.1
COc1ccc(C(=O)c2ccc(N(C)C)cc2)c(OC)c1	96.4*	-8.8	12.7	4.5	-13.1	58.3
Cc1cc(C)nc(SCC(=O)Nc2ccc(S(=O)(=O)Nc3onc(C)c3C)cc2)n1	93.9*	-5.8	12.2	4.6	-9.4	-1.2
O=C1NC2(CCCCC2)C(=O)N1N=Cc1ccc(O)cc1O	/	/	/	-2.2	/	/
COc1ccc(N2CCN(c3ncnc4c3[nH]c3ccccc34)CC2)cc1	42.7	5.3	12.7	0.3	22.8	-2.7
COc1ccc(-c2cc(C(=O)NN=Cc3cc(OC)c(OC)cc3OC)c3ccccc3n2)cc1	/	/	/	-122.3	/	/
O=C(Cc1ccccc1[N+](=O)[O-])NCc1ccc(Cl)cc1	-3.1	1.4	27.6	-3.5	6.7	1.5
Brc1ccccc1-c1nnc(SCc2nc3ccccc3s2)o1	96.3*	7.0	37.7	-28.7	24.9	0.4
CCOC(=O)/C=C1\CC(C(=O)OCC)Oc2ccccc21 (stereo not given)	/	2.5	/	0.5	/	/
S=c1[nH]nc(Nc2cccc(Cl)c2)s1	98.9*	-0.2	-0.9	3.7	10.6	-0.9
COc1ccccc1C(=O)NCC(=O)OCc1csc(-c2ccccc2)n1	-5.2	-1.6	21.9	2.9	9.6	-28.4
CCOC(=O)c1c(N)sc(C(=O)N2CCCCCC2)c1C	82.9*	-3.9	5.4	1.7	13.0	-5.3
CN(C)c1ccc(/C=C/c2nnnn2-c2ccccc2)cc1	98.6*	13.2	27.1	-77.1	24.4	-39.1
CSC1=NSC2=NC(=O)/C(=C/c3coc4ccc(O)cc4c3=O)C(=N)N12	21.8	15.1	23.7	-12.9	11.9	/
CC(=NC1CCCC1)c1c(C)[nH]n(-c2nc3ccccc3s2)c1=O	93.0*	-6.5	18.2	-1.9	9.9	19.4
CC(C)(C)c1ccc(OCC(=O)NNC(=S)NC(=O)c2ccccc2[N+](=O)[O-])c(Br)c1	92.3*	11.7	-2.7	5.3	26.2	-2.3
O=C(NN=Cc1cc(Br)ccc1O)C(=O)Nc1ccccc1OC(F)(F)C(F)F	/	/	/	4.5	/	/
Nc1ccc(Oc2cccc(Oc3ccc(N)cc3)c2)cc1	99.8*	-9.3	45.5	/	12.0	116.1*
Cc1ccccc1Nc1c(-c2ccc(N3CCOCC3)cc2)nc2ncccn12	98.2*	-7.9	3.0	-1.5	12.6	0.4
